Measurements collected from several papers.
Target: cAMP-dependent protein kinase catalytic subunit PRKX (PRKX, Homo sapiens, UniProt P51817)
Residues used in one study (P51817 1-358): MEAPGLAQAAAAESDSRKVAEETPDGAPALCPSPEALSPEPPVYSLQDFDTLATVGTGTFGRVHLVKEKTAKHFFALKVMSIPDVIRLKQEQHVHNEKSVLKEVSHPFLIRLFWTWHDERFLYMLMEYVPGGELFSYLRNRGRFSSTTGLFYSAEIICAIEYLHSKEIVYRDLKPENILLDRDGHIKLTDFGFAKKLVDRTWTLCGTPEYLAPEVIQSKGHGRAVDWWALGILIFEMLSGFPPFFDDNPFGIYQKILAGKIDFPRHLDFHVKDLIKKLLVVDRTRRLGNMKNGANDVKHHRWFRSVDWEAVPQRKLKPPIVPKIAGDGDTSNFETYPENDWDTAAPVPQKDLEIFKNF

SMILES | assay | setting | measurement | result
COc1cc2ncnc(Nc3ccc(Oc4ccccc4)cc3C)c2cc1OC | enzyme activity, inhibitor | 1 µM | inhibition | 6%
C[C@@]1(Cc2ccc(C#N)cc2)C(=O)N(c2cc(Cl)cc(Cl)c2)c2ncc(C(=O)NC3(c4nc(C5CCC5)no4)CC3)n21 | cell-free assay, competition with immobilised ligand | 1 µM | remaining binding | 100%
Cc1ccc(NC(=O)c2ccc(C)c(C(F)(F)F)c2)cc1C#Cc1nn(C2CCC(O)CC2)c2ncnc(N)c12 (centres unmarked) | cell-free assay | 10 µM | remaining signal | 105%
N#CCCc1ccc2c(c1)-c1[nH]c3ccc([N+](=O)[O-])cc3c1CC(=O)N2 | cell-free assay | 0.5 µM | remaining signal | 78.4%
CC(C)(C)c1nc(-c2cccc(NS(=O)(=O)c3c(F)cccc3F)c2F)c(-c2ccnc(N)n2)s1 | enzyme activity, inhibitor, radiometric | 1 µM | remaining activity | 77%
Cc1ccc(Nc2nccc(N(C)c3ccc4c(C)n(C)nc4c3)n2)cc1S(N)(=O)=O | enzyme activity, inhibitor | 0.3 µM | inhibition | 61%
O=C(Nc1cccnn1)N1CCC(=Cc2cccc(Oc3ccc(C(F)(F)F)cn3)c2)CC1 | cell-free assay, competition with immobilised ligand | 1 µM | remaining binding | 87%
Cc1cnc(NC2CCOCC2)nc1-n1cnc(C(=O)NC(CN)c2cc(F)cc(Cl)c2)c1 (centres unmarked) | enzyme activity, inhibitor, radiometric | 1 µM | remaining activity | 24%
CCS(=O)(=O)c1cc2cc(C[C@@](O)(CC(C)(C)c3ccc(F)cc3C(N)=O)C(F)(F)F)[nH]c2cn1 | cell-free assay, competition with immobilised ligand | 1 µM | remaining binding | 77%
CCN(CC)c1ccc(C2=NNC(=O)CC2C)cc1[N+](=O)[O-] (centres unmarked) | enzyme activity, inhibitor | 10 µM | remaining activity | 91%
CC/C(=N\NC(=O)NCc1cccc(O)c1)c1ccc(O)c(C)c1O | enzyme activity, inhibitor | 0.1 µM | inhibition | 81.9%
C[C@H](c1cccc(C#N)c1)n1cc(Cl)cc(C(N)=O)c1=N | cell-free assay, competition with immobilised ligand | 1 µM | remaining binding | 100%
CNC(=O)c1cc(Oc2ccc(NC(=O)Nc3ccc(Cl)c(C(F)(F)F)c3)cc2)ccn1 | enzyme activity, inhibitor | 10 µM | inhibition | 48%
CNCc1ccccc1-c1csc([C@@H](C)Nc2nc(C)nc3cc(OC)c(OC)cc23)c1 | cell-free assay, competition with immobilised ligand | 1 µM | remaining binding | 67%
Cc1ccc(C(=O)NCc2ccsc2)cc1C#Cc1cn(C(C)C)c2ncnc(N)c12 | enzyme activity, inhibitor | 1 µM | activity vs control | 110%
CO[C@@H](C)c1c(Nc2ccc([C@@H](N(C)C(=O)C3CCS(=O)(=O)CC3)C(F)(F)F)cc2)cnc2cc(Cl)nn12 | cell-free assay, competition with immobilised ligand | 1 µM | remaining binding | 84%
Nc1ncnc2occ(-c3ccc(NC(=O)Nc4cc(C(F)(F)F)ccc4F)cc3)c12 | cell-free assay, inhibitor | 20 µM | remaining signal | 74%
Cc1cc(NC(=O)c2cccc3cc(-c4cccc5[nH]nc(N)c45)ccc23)ccc1F | enzyme activity, inhibitor | 0.1 µM | activity vs control | 101%
COc1cc(Cl)c(C(=O)N[C@@H](CN[C@H]2CC[C@@H](N)CC2)Cc2ccc(C#N)cc2)cc1-c1ccc(CN[C@H](C)c2ccc(C)cc2)o1 | enzyme activity, inhibitor | 1 µM | remaining activity | 97%
CCCOc1ccc(OC)c(F)c1C(=O)c1ccc(C(=O)N[C@@H]2CNC[C@H]2NC(=O)c2ccc3[nH]ncc3c2)cc1 | enzyme activity, inhibitor | 0.5 µM | remaining activity | 5%
CNC(=O)c1ccc(Nc2ncc(C(F)(F)F)c(NCc3nccnc3N(C)S(C)(=O)=O)n2)cc1 | cell-free assay, competition with immobilised ligand | 0.1 µM | remaining binding | 95%
Cn1cnc(Br)c1C1=CN(c2ncnc3[nH]cnc23)CCS1 | enzyme activity, inhibitor, radiometric | 50 nM | inhibition | 17.6%
Cc1sc(C(=O)NC2COC2)cc1-n1cc(NC(=O)Nc2c(F)cccc2Cl)cn1 | enzyme activity, inhibitor | 10 µM | remaining activity | 87.5%
CC1=C(C#N)C(c2ccc3c(c2)c(NC(=O)c2ccccc2C)nn3C)C(C#N)=C(C)N1 | cell-free assay, competition with immobilised ligand | 1 µM | remaining binding | 76%
CCN(CC)CCNC(=O)c1c(C)[nH]c(/C=C2\C(=O)Nc3ccc(F)cc32)c1C | enzyme activity, inhibitor | 0.3 µM | inhibition | 1%
O=C1NC(=O)c2cc(Nc3ccc(F)cc3)c(Nc3ccc(F)cc3)cc21 | cell-free assay | 0.5 µM | remaining signal | 103%
